Read-outs that look alike come from different tables or passages of the source. Values belong to the compound of their own block, whether it stands above or below them.
Experiments:
[1] = type: in vivo, human; conditions: Part 1: single oral 400 mg [14C]-imlunestrant solution
Procedure, shortened: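 Healthy women received a single oral 400 mg radiolabelled test compound solution (100 µCi). Urine was collected −12–0, 0–6, 6–12 and 12–24 h, then in 24-h intervals. Feces were pooled 0–24 h, then in 24-h intervals. Collection continued until ≥90% of dose was recovered and ≤1%/day for 2 consecutive days, or Day 22. Vomitus was collected within 4 h. Radioactivity was counted by LSC and reported as % and cumulative % of dose.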

[2] = type: in vivo; conditions: female, human, plasma, po, 400 mg
[3] = Metabolite profiling and identification in plasma and feces; type: in vivo, human; conditions: Part 1: oral 400 mg [14C]-imlunestrant solution
Procedure, shortened: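 Part 1 plasma was sampled predose and 0.5–264 h after the oral radiolabelled dose. It was extracted twice with acetonitrile (3 volumes), dried, and reconstituted in 10 mM ammonium formate pH 9.0:methanol (80:20). Separation was on a C18 column with 10 mM ammonium formate pH 9.0 / methanol, gradient 20% to 90% B. Fecal metabolites were identified if ≥1% of dose across time points.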

[4] = type: in vivo, human
Safety and tolerability = type: in vivo, human
Procedure, shortened: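 AEs and SAEs were monitored to Day 59 (Part 1) or Day 46 (Part 2), with a follow-up call ~7 days after discharge. Part 2 gave two 200-mg oral tablets, then 4 h later a 45 µg (~1 µCi) radiolabelled IV infusion over 15 min. TEAEs were summarised by treatment, MedDRA v24.0 system organ class and preferred term. Severity (mild/moderate/severe) was graded by the investigator.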

[5] = molecular target: cytochrome P450 (CYP) 3A4 (Homo sapiens, UniProt P08684); assay: In vitro enzyme substrate studies, CYP3A4; type: in vitro ADME
cytochrome P450 (CYP) 3A4, sequence (P08684 whole entry): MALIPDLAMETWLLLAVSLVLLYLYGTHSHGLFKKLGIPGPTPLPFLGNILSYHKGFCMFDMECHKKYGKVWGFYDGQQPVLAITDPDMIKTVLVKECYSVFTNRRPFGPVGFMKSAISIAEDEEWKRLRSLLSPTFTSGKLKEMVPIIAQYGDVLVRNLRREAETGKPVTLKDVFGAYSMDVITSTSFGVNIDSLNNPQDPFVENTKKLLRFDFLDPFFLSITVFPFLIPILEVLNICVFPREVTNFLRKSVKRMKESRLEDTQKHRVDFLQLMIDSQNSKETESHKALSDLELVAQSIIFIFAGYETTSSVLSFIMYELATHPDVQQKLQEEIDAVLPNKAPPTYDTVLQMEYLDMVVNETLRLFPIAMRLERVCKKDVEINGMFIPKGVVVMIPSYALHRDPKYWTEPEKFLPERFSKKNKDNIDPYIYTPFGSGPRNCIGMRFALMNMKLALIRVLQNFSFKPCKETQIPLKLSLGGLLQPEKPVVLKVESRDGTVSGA

[6] = test system: uridine 5′ diphospho‐glucuronosyltransferases (UGTs; including UGT1A1, UGT1A8, UGT1A3, UGT1A9, and UGT1A10); assay: In vitro enzyme substrate studies, UGTs; type: in vitro ADME
[7] = Estimated first-pass metabolism in gut and liver; type: in vivo, human
[8] = Biliary excretion in bile-cannulated rats; type: in vivo; conditions: data not shown
[9] = oral 200‐1200 mg once daily, patients, EMBER; cited from earlier work
P‐glycoprotein = conditions: in vitro; cited from earlier work
[10] = similar to Biopharmaceutics Classification System Class 2 compounds; cited from earlier work
[11] = cited from earlier work
[12] = Part 2: 45 µg [14C]-imlunestrant (1 µCi) IV infusion
[13] = female, human, plasma, intravenous, 45 µg
[14] = female, human, plasma, iv, 45 µg
[15] = female, human, plasma, po, 400 mg
[16] = Part 1: 400 mg [14C]-imlunestrant oral (N=8)

Radioactivity recovered in the feces in the first 192 hours [1]: Over 90% | Total radioactivity excreted via the feces ([1]; mean of 5 participants): 97.3% | Cmax [2]: 117 ng/mL | half-life [2]: 33.7 h | Detectable in plasma up to [3]: up to 264 hours | Time to Cmax of [14C]‐imlunestrant after start of intravenous infusion [4, 12]: ≤ 15 min | Time to Cmax of total radioactivity after start of intravenous infusion [4, 12]: ≤ 15 min | AUC [4, 13]: 1.92 ng·h/mL | Cmax [4, 13]: 0.585 ng/mL | Tmax [4, 13]: 0.25 h | half-life [4, 13]: 32.5 h | Vd [4, 14]: 1020 L | clearance [4, 14]: 397 mL/min | Cmax [4, 15]: 38.7 ng/mL | Tmax [4, 15]: 4.37 h | half-life [4, 15]: 32.1 h | Substrate of CYP3A4 [5]: substrate | Substrate of UGTs [6]: substrate | Fraction passing through the portal vein extracted by first‐pass metabolism in the liver [7]: Approximately 30% | Fraction of oral dose appearing as a glucuronide metabolite in bile [8]: substantial fraction
SMILES: Oc1ccc2c3c(cnc2c1)-c1ccc(C(F)(F)F)cc1O[C@@H]3c1ccc(OCCN2CC(CF)C2)cc1 [Imlunestrant]
All TEAEs: % of participants with TEAEs (Safety and tolerability; [16]): 100% | All TEAEs: number of participants with TEAEs (Safety and tolerability; [16]): 8 | All TEAEs: number of TEAEs (Safety and tolerability; Part 2: 400 mg imlunestrant oral tablets + 45 µg [14C]-imlunestrant IV (N=8)): 5 | Tolerability (Safety and tolerability; single 400 mg oral solution or tablet/intravenous dose, fasted, healthy women): well tolerated | Dose dependence of Cmax and AUC0‐∞ [9]: dose‐proportional increase | Geometric mean t1/2 [9]: 25 to 30 h | Median tmax [9]: approximately 4 hours | Substrate of the efflux transporter P‐glycoprotein (P‐glycoprotein): in vitro substrate | Permeability [10]: moderate to high

SMILES: C[C@]12CC[C@@H]3c4ccc(O)cc4C[C@@H](CCCCCCCCC[S+]([O-])CCCC(F)(F)C(F)(F)F)[C@H]3[C@@H]1CC[C@@H]2O (stereo partly drawn) [fulvestrant]
Solubility [11]: poorly soluble
